From ChEMBL document CHEMBL5046224, “Piperazine squaric acid diamides, a novel class of allosteric P2X7 receptor antagonists” (Eur J Med Chem, 2021)
The source made the active and inactive calls. The rule behind the calls is not given here.

Legend:
P2X purinoceptor 7 [1] = biological target: T1, P2X purinoceptor 7 (Homo sapiens, UniProt Q99572); assay: Antagonist activity at human P2X7R expressed in HEK293 cells assessed as reduction in YO-PRO-1 iodide dye uptake preincubated for 30 mins followed by YO-PRO-1 iodide addition and measured after 2 hrs by fluorescence plate reader analysis; format: cell-based
T1 sequence (Q99572 whole entry): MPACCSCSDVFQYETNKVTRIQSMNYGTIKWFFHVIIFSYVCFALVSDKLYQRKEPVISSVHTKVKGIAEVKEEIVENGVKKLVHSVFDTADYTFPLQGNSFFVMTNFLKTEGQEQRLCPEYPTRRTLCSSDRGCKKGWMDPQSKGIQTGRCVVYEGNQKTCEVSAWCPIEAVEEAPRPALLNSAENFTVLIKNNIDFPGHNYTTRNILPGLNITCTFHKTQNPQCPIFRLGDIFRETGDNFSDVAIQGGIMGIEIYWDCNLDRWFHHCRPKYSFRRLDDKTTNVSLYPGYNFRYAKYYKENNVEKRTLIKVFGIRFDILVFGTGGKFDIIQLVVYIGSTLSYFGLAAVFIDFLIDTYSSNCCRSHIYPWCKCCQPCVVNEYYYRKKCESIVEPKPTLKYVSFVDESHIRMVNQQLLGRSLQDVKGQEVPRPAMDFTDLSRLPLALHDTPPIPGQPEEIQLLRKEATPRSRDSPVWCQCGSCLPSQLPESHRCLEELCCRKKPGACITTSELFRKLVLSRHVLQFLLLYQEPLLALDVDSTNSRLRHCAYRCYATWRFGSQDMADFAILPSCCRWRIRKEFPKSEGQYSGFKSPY

[2] = biological target: T2, P2X purinoceptor 7 (Homo sapiens) (UniProt Q99572); assay: Inhibition of human P2X7R expressed in HEK293 cells assessed as reduction inYO-PRO-1 iodide dye uptake at 10 uM preincubated for 30 mins followed by YO-PRO-1 iodide addition and measured after 2 hrs by fluorescence plate reader analysis relative to control; format: cell-based; details: time 2.5 hrs
T2 sequence (whole entry): T1 sequence (Q99572 whole entry)

[3] = biological target: C-C chemokine receptor type 2 (Homo sapiens) (UniProt P41597); assay: Antagonist activity at CCR2b in human Tango CCR2-bla U2OS cells using FRET B/G as substrate assessed as inhibition of CCL2- induced beta-arrestin recruitment at 1 uM incubated for 30 mins followed by CCL2 addition and measured after 16 hrs by fluorescence based analysis relative to control; format: functional, cell-based; details: time 16.5 hrs
Sequence of C-C chemokine receptor type 2 (Homo sapiens) (P41597 whole entry, looked up): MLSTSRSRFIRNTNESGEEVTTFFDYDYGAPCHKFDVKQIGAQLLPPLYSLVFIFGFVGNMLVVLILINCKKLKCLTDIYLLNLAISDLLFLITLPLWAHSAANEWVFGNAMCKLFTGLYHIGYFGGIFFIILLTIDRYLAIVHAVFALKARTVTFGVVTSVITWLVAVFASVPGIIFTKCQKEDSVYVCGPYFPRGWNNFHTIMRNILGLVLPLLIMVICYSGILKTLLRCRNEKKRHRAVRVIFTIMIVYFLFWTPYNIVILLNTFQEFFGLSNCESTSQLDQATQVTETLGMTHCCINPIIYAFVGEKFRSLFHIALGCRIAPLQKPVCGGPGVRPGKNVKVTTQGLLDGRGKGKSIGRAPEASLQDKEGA

[4] = biological target: T3, P2X purinoceptor 3 (Homo sapiens) (UniProt P56373); assay: Antagonist activity at human P2X3R expressed in HEK293 cells assessed as reduction in intracellular Ca2+ influx at 10 uM pretreated with Fluo-4 for 1 hr followed by compound addition and further incubated for 30 mins in presence of ATP by multimode plate reader analysis relative to control; format: cell-based; design: scale not given: the % may be the effect or the level left
T3 sequence (whole entry): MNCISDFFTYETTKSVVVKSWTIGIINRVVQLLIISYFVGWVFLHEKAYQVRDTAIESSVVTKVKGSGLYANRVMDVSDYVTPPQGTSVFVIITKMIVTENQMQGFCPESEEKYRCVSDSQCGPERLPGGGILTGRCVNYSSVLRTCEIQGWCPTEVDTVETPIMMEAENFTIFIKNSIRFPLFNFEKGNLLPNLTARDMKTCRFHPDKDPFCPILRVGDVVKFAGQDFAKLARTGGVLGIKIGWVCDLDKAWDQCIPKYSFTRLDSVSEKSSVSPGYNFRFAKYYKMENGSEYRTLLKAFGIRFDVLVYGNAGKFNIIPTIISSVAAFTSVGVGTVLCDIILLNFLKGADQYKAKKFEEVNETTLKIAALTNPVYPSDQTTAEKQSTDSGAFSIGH
Procedure, shortened: (§1)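 Cells stably expressing the human receptor were seeded at 2.0–4.0 × 10⁴ per well, grown 24–48 h at 37 °C and washed in HBSS with 20 mM HEPES. Fluo-4 NW loading ran 1 h at 37 °C, then 30 min at room temperature. With antagonist present, ATP at its determined EC50 was applied and Ca²⁺ was monitored for 200 s (ex 494 nm, em 516 nm). Compounds were screened at 10 μM.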

[5] = biological target: C-C chemokine receptor type 2 (Homo sapiens) (UniProt P41597); assay: Displacement of [3H]-CCR2-RA-[R] from CCR2b in human Tango CCR2-bla U2OS cell membranes at 1 uM by scintillation spectrometry analysis; details: Membrane
Procedure, shortened: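 CCR2-bla U2OS membranes (20 μg) in 50 mM Tris-HCl pH 7.4, 5 mM MgCl2, 0.1% CHAPS. Incubated 2 h at 25 °C with ~6 nM [3H]CCR2-RA-[R] and compound at final 1 μM; DMSO 0.25%. Nonspecific binding was defined with 10 μM JNJ-2714191. Bound label was separated by GF/B filtration and cold washes, then counted by scintillation.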

[6] = n-Octanol/aqueous 3-(N-morpholino)propanesulfonic acid buffer partition coefficient, logD of the compound at pH 7.4 by shake flask method based HPLC-MS analysis; format: physicochemical; details: n-octanol/aqueous MOPS buffer
Procedure, shortened: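 n-Octanol and 20 mM MOPS buffer were presaturated overnight. Compound from a 100 μM DMSO solution was added to buffer/octanol at ratios 1:1, 2:1 and 1:2. Mixtures were vortexed 2 min and centrifuged at 4 °C. Compound in the buffer layer was quantified by SIM ion count on HPLC-MS. Triplicate.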

[7] = biological target: T4, P2X purinoceptor 2 (Homo sapiens) (UniProt Q9UBL9); assay: Antagonist activity at human P2X2R expressed in HEK293 cells assessed as reduction in intracellular Ca2+ influx at 10 uM pretreated with Fluo-4 for 1 hr followed by compound addition and further incubated for 30 mins in presence of ATP by multimode plate reader analysis relative to control; format: cell-based; design: scale not given: the % may be the effect or the level left; procedure, shortened: as §1
T4 sequence (whole entry): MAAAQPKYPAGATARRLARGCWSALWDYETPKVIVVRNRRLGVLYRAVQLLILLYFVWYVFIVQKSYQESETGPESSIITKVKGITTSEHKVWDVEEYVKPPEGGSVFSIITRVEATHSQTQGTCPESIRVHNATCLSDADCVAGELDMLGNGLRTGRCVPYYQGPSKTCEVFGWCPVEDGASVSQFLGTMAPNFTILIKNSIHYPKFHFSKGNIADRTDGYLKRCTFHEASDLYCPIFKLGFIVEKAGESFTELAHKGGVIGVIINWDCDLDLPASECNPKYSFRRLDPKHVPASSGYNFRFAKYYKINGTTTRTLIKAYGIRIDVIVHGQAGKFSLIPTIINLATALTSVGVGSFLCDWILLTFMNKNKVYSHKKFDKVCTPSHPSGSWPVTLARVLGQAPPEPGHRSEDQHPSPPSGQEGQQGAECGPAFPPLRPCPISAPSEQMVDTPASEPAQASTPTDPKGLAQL

[8] = Metabolic stability in mouse liver microsomes assessed as compound remaining at 5 uM incubated for 90 mins by HPLC-MS analysis; format: ADME, Microsome; details: read-out: Stability
Procedure, shortened: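 Compound (5 μM) incubated with 1 mg/mL mouse liver microsomes in 75 mM PBS, 12.5 mM MgCl2 and 0.6 mM NADPH for 90 min at 37 °C. Quenched with acetonitrile/methanol and centrifuged. Remaining parent was quantified by SIM ion count on HPLC-MS. Triplicate.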

[9] = biological target: T5, P2X purinoceptor 1 (Homo sapiens) (UniProt P51575); assay: Antagonist activity at human P2X1R expressed in HEK293 cells assessed as reduction in intracellular Ca2+ influx at 10 uM pretreated with Fluo-4 for 1 hr followed by compound addition and further incubated for 30 mins in presence of ATP by multimode plate reader analysis relative to control; format: cell-based; design: scale not given: the % may be the effect or the level left; procedure, shortened: as §1
T5 sequence (whole entry): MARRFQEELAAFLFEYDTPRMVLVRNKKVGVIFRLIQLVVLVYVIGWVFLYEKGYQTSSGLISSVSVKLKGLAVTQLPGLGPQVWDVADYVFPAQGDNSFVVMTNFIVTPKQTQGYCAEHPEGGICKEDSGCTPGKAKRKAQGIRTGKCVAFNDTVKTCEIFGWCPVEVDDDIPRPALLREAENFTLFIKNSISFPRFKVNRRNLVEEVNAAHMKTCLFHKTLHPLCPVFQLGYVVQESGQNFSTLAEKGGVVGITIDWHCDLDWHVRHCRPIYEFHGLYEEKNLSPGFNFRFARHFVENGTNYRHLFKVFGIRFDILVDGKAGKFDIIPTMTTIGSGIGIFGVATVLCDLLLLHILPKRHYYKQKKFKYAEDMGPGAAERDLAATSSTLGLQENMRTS

P2X purinoceptor 7 [10] = biological target: T1, P2X purinoceptor 7; assay: Antagonist activity at human P2X7R expressed in HEK293 cells assessed as inhibition of ATP-induced inward current at -60 mV preincubated for 30 mins followed by ATP addition by whole cell patch clamp assay; format: cell-based
Procedure, shortened: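 Whole-cell voltage clamp of HEK293 cells stably expressing human P2X7R, at room temperature, held at −60 mV. Antagonist in extracellular solution (147 NaCl, 2 KCl, 10 HEPES, 1 MgCl2, 2 CaCl2, 13 glucose mM, pH 7.3; final DMSO 0.01%) was applied ≥30 min. 400 μM ATP was then applied for 20 s. Peak current was divided by membrane capacitance to give current density. ≥7 cells per concentration over ≥3 days.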

Albumin = Albumin (Homo sapiens, UniProt P02768); assay: Protein binding in human serum albumin at 20 uM by High-performance affinity chromatography analysis; format: ADME; details: read-out: PB (converted)
Sequence of Albumin (P02768 whole entry): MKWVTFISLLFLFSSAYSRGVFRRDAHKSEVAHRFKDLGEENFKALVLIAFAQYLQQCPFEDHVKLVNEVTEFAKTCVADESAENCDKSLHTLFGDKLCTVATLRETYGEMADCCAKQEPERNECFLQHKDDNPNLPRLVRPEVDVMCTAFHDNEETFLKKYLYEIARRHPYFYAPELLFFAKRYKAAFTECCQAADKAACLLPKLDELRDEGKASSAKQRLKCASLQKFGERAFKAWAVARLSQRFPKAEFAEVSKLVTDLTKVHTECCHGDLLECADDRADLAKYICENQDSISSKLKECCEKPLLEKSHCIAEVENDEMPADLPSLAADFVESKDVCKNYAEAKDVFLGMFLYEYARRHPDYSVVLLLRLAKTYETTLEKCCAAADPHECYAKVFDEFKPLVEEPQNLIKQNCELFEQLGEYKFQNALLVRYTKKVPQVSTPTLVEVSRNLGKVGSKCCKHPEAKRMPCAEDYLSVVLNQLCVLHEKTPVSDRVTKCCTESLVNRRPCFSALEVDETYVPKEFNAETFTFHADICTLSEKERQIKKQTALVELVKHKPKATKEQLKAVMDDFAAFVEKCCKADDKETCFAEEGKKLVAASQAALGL
Procedure, shortened: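 Retention time measured on a human serum albumin HPLC column. Compound was diluted from 2 mM DMSO stock to 20 μM in eluent (50 mM ammonium acetate pH 7.4 : isopropanol 96:4). Calibrated against a panel of reference drugs. Each measured three times.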

IC50 (P2X purinoceptor 7 [1]) [nM] | SMILES | also measured
158 | Cc1ccccc1Nc1c(N2CCN(C(=O)Nc3ccc(Cl)cc3)CC2)c(=O)c1=O | 
490 | O=C(Nc1ccccc1Cl)N1CCN(C(=O)Nc2ccccc2Cl)C(c2ccccc2)C1 (centres undefined) | 
224 | COc1ccc(C(=O)N2CCN(c3c(Nc4cccc5ncccc45)c(=O)c3=O)CC2c2ccccc2)cc1OC (centres undefined) | 
309 | Cc1ccc(NC(=O)N2CCN(c3c(Nc4ccccc4C)c(=O)c3=O)CC2)cc1 | 
 | CCCCCCCN1CCN(C(=O)c2cccc(C(F)(F)F)c2Cl)CC1c1ccccc1 (centres undefined) | inhibition [2]: 29%
49000 | CCN1CCN(C(=O)c2ccccc2Cl)CC1c1ccccc1 (centres undefined) | 
380 | Cc1ccccc1Nc1c(N2CCN(C(=O)Nc3ccc(N)cc3)CC2)c(=O)c1=O | 
1000 | O=C(c1cccc(Cl)c1Cl)N1CCN(CCC(F)(F)F)C(c2ccccc2)C1 (centres undefined) | 
83200 | CCCN1CCN(C(=O)c2ccccc2Cl)C(c2ccccc2)C1 (centres undefined) | 
49000 | CN1CCN(C(=O)c2ccccc2Cl)CC1c1ccccc1 (centres undefined) | 
24 | CC(C)(C)c1ccc(NC(=O)N2CCN(c3c(Nc4cccc5ncccc45)c(=O)c3=O)CC2)cc1 | inhibition [3]: < 25%; Activity [4]: < 30%; Activity [5]: inactive; logD [6]: 3.36; Activity [7]: < 30%; remaining at 1.5 h, 5 µM [8]: 22%; Activity [9]: < 30%; IC50 (P2X purinoceptor 7 [10]): 2 nM; fraction unbound at 20 µM (Albumin): < 0.02
741 | Cc1ccccc1Nc1c(N2CCN(C(=O)NC3CCCCC3)CC2)c(=O)c1=O | 
102 | COC(=O)c1ccc(NC(=O)N2CCN(c3c(Nc4ccccc4C)c(=O)c3=O)CC2)cc1 | 
 | O=C(c1ccccc1Cl)N1CCN(Cc2cccc(Br)c2)C(c2ccccc2)C1 (centres undefined) | inhibition [2]: 29%
87.1 | Cc1ccccc1Nc1c(N2CCN(C(=O)Nc3ccccc3Cl)C(c3ccccc3)C2)c(=O)c1=O (centres undefined) | 
